Consider three compounds from publication PMC3904508 (Lab on a chip, 2013).

Holding throughout (assay type): cell-based
The target of one test is T1, human TMEM16A (Homo sapiens, UniProt Q5XXA6, DEL476-501).
T1 sequence (Q5XXA6 with tags, fused parts or gaps isoform Q5XXA6-5 DEL539-564): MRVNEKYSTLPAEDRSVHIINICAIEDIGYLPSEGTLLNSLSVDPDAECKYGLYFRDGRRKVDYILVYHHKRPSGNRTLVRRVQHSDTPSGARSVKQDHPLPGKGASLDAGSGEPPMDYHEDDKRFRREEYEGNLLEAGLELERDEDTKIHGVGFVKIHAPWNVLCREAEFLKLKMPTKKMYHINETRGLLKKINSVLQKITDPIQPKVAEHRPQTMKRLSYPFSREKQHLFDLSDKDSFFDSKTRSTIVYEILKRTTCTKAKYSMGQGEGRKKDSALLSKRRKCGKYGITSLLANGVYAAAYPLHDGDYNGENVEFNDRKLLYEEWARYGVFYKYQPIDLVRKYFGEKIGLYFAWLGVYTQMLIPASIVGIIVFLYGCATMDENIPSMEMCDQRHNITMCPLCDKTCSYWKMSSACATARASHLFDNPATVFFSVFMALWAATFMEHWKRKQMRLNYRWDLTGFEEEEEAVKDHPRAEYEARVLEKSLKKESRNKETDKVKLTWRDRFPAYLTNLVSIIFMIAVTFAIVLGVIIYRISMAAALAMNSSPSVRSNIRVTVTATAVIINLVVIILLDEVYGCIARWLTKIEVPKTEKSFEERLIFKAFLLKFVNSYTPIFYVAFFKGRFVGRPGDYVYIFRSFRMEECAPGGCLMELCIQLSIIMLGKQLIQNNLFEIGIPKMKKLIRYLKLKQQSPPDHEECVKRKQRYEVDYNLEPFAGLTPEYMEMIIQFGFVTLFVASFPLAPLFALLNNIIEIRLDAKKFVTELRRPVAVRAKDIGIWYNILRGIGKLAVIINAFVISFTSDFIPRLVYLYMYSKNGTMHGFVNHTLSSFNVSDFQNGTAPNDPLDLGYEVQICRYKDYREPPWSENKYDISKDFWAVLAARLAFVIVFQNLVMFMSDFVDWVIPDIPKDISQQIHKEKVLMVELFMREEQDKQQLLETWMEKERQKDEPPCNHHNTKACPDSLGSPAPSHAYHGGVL
As to the kind of experiment: Single-shot microfluidics YFP fluorescence iodide influx assay, TMEM16A. The note with it: TMEM16A-expressing FRT cells; fitted dose-response, Fig. 4B. The method in brief: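 FRT cells stably co-expressing human TMEM16A (abc isoform) and YFP-F46L/H148Q/I152L were grown 8–24 h at 37 °C under perfusion on fibronectin-coated coverglass. Cells were perfused 10 min with a gradient between PBS and PBS containing 30 μM test compound. Solution was then switched to 70 mM I− plus 50 μM ATP. YFP fluorescence was imaged at 2 Hz, and the Hill equation was fitted.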

The target of test [1] is T2, human CFTR (Homo sapiens, UniProt P13569). The experiment in a line: Conventional plate reader YFP fluorescence iodide influx assay, CFTR.
For test [2], the target named is T2, human CFTR. As to the kind of experiment: Single-shot microfluidics YFP fluorescence iodide influx assay, CFTR.

T2 sequence (P13569 whole entry): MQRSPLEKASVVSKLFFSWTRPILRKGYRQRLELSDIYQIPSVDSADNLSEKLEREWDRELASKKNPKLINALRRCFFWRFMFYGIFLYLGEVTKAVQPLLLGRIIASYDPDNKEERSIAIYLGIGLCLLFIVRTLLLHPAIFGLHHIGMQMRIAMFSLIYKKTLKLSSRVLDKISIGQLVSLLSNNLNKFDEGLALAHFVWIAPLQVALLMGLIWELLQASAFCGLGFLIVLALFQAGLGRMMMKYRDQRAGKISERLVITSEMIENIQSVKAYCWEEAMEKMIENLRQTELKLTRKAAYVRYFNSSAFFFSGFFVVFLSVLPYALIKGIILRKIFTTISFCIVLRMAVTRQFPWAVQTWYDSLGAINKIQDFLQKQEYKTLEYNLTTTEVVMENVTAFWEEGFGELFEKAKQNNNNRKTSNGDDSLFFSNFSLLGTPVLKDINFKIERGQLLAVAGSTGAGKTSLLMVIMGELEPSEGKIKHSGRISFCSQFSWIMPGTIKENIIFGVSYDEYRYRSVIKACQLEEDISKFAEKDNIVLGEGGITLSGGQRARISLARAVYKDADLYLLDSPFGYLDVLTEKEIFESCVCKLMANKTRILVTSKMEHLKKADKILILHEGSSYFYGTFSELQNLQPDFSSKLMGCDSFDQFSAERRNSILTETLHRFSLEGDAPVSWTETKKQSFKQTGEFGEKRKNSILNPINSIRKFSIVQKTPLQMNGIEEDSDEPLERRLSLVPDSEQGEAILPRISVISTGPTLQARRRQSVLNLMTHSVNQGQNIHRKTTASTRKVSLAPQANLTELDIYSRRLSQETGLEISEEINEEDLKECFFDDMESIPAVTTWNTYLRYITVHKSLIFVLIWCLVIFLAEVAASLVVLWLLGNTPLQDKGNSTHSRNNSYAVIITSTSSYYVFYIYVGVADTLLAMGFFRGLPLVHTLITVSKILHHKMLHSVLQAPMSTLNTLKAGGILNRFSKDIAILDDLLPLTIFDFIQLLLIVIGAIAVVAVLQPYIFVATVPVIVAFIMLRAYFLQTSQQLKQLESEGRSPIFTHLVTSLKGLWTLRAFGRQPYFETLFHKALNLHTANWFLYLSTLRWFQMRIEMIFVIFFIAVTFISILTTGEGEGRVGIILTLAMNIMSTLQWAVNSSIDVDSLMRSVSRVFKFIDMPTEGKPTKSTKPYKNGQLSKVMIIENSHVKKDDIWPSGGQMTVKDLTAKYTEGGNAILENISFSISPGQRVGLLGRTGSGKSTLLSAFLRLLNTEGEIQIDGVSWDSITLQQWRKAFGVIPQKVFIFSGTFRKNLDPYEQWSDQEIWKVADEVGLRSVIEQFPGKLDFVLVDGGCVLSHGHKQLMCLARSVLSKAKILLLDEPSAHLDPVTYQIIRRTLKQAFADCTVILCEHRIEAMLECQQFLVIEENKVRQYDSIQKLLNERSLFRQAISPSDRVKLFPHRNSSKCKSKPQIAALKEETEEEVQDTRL

For `CCc1c(C)nc(SCC(=O)Nc2nc(-c3ccc(OC)cc3)cs2)[nH]c1=O` [TMinh-A01], the “nH (Hill coefficient, TMEM16A inhibition, single-shot microfluidics)” value at human TMEM16A came to 2.2. As a reminder, the IC50 is the concentration that inhibits the measured activity by half. A low value points to inhibition by little substance. `C=C[C@@]1(C)CC(=O)[C@]2(O)[C@@]3(C)[C@@H](O)CCC(C)(C)[C@@H]3[C@H](O)[C@H](OC(C)=O)[C@@]2(C)O1` [forskolin]: the results for the half-inhibitory concentration (IC50) against human CFTR [1] and at human CFTR [2] were 2900 ± 400 nM and 3.2 ± 0.2 µM, respectively. Besides, the “nH (Hill coefficient, CFTR activation, single-shot microfluidics)” value on human CFTR [2] (CFTR-expressing FRT cells, fitted dose-response, Fig. 3C) is on record as 1.8. For CFTRinh-172, the “nH (Hill coefficient, CFTR inhibition, single-shot microfluidics)” value at human CFTR [2] (CFTR-expressing FRT cells, 5 μM forskolin, fitted dose-response, Fig. 3E) is listed as 1.4.
